According to ChEMBL document CHEMBL3739379, “Anti-Candida activity and cytotoxicity of a large library of new N-substituted-1,3-thiazolidin-4-one derivatives” (Eur J Med Chem, 2016):
In brackets after ≈: the same amount, converted by molar mass.

What was measured:
Format in all cases: functional
Candida tropicalis = assay: Antifungal activity against Candida tropicalis clinical isolate after 24 hrs by sabouraud dextrose broth based microdilution method
Procedure, shortened: (§1)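 Clinical isolates identified by conventional methods and subcultured for purity. Broth microdilution per NCCLS in Sabouraud dextrose broth; compounds dissolved in DMSO and serially diluted; inoculum 10^3/mL. Controls: fungi without compound, medium only. Incubated 24 h at 37 °C. MIC is the lowest concentration with complete growth inhibition by unaided eye. Values are geometric means over isolates per species.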

Pichia kudriavzevii = assay: Antifungal activity against Candida krusei clinical isolate after 24 hrs by sabouraud dextrose broth based microdilution method; procedure, shortened: as §1
Escherichia coli = assay: Antibacterial activity against Escherichia coli at after 18 to 22 hrs by broth microdilution method
Procedure, shortened: (§2)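 Broth microdilution per NCCLS in Mueller-Hinton II broth; isolates subcultured for purity. Compounds dissolved in DMSO, serial dilutions 256 to 0.5 µg/mL; inoculum 10^5/mL. Controls: organism without compound, medium only. Incubation 18 to 22 h at 35 °C. MIC is the lowest concentration giving complete growth inhibition, read by unaided eye.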

Staphylococcus aureus = assay: Antibacterial activity against Staphylococcus aureus after 18 to 22 hrs by broth microdilution method; procedure, shortened: as §2
Nakaseomyces glabratus = assay: Antifungal activity against Candida glabrata clinical isolate after 24 hrs by sabouraud dextrose broth based microdilution method; procedure, shortened: as §1
[1] = test system: Staphylococcus haemolyticus; assay: Antibacterial activity against Staphylococcus haemolyticus after 18 to 22 hrs by broth microdilution method; procedure, shortened: as §2
Klebsiella oxytoca = assay: Antibacterial activity against Klebsiella oxytoca after 18 to 22 hrs by broth microdilution method; procedure, shortened: as §2
Enterococcus faecalis = assay: Antibacterial activity against […] faecalis after 18 to 22 hrs by broth microdilution method; procedure, shortened: as §2
Staphylococcus warneri = assay: Antibacterial activity against Staphylococcus warneri after 18 to 22 hrs by broth microdilution method; procedure, shortened: as §2
Candida parapsilosis = assay: Antifungal activity against Candida parapsilosis clinical isolate after 24 hrs by sabouraud dextrose broth based microdilution method; settings: Lodderomyces parapsilosis; procedure, shortened: as §1
Enterobacter sp. = assay: Antibacterial activity against Enterobacter sp. after 18 to 22 hrs by broth microdilution method; procedure, shortened: as §2
Candida albicans = assay: Antifungal activity against Candida albicans clinical isolate after 24 hrs by sabouraud dextrose broth based microdilution method; procedure, shortened: as §1
Proteus mirabilis = assay: Antibacterial activity against Proteus mirabilis after 18 to 22 hrs by broth microdilution method; procedure, shortened: as §2
[Candida] sake = Antifungal activity against Candida sake clinical isolate after 24 hrs by sabouraud dextrose broth based microdilution method; settings: Fermentozyma sake; procedure, shortened: as §1

Row | Structure (SMILES) | MIC (Candida tropicalis) | MIC (Pichia kudriavzevii) | MIC (Escherichia coli) | MIC (Staphylococcus aureus) | MIC (Nakaseomyces glabratus) | MIC (Klebsiella oxytoca) | MIC (Enterococcus faecalis) | MIC (Staphylococcus warneri) | MIC (Candida parapsilosis) | MIC (Enterobacter sp.) | MIC (Candida albicans) | MIC (Proteus mirabilis) | MIC ([Candida] sake) | MIC [1]
1 | C/C(=N\N=C1/SCC(=O)N1CN1C(=O)c2ccccc2C1=O)c1ccco1 | 128 µg/mL (≈ 335 µM) | 256 µg/mL (≈ 669 µM) | > 256 µg/mL | > 256 µg/mL | 16 µg/mL (≈ 41.8 µM) | > 256 µg/mL | > 256 µg/mL | > 256 µg/mL | 256 µg/mL (≈ 669 µM) | > 256 µg/mL | 256 µg/mL (≈ 669 µM) | > 256 µg/mL | 256 µg/mL (≈ 669 µM) | > 256 µg/mL
2 | CC1CC/C(=N\N=C2/SCC(=O)N2Cc2ccc([N+](=O)[O-])cc2)C1 (stereo not given) | 128 µg/mL (≈ 370 µM) | 256 µg/mL (≈ 739 µM) | > 256 µg/mL | > 256 µg/mL | 16 µg/mL (≈ 46.2 µM) | > 256 µg/mL | > 256 µg/mL | > 256 µg/mL | 64 µg/mL (≈ 185 µM) | > 256 µg/mL | 2 µg/mL (≈ 5.77 µM) | > 256 µg/mL | 256 µg/mL (≈ 739 µM) | > 256 µg/mL
3 | O=C1CS/C(=N\N=C2CCCCCC2)N1Cc1cccc2ccccc12 | 8 µg/mL (≈ 21.9 µM) | 4 µg/mL (≈ 10.9 µM) | > 256 µg/mL | > 256 µg/mL | 16 µg/mL (≈ 43.8 µM) | > 256 µg/mL | > 256 µg/mL | > 256 µg/mL | 4 µg/mL (≈ 10.9 µM) | > 256 µg/mL | 8 µg/mL (≈ 21.9 µM) | > 256 µg/mL | 4 µg/mL (≈ 10.9 µM) | > 256 µg/mL
4 | O=C1CS/C(=N\N=C\c2ccc3c(c2)OCO3)N1Cc1cccc2ccccc12 | 16 µg/mL (≈ 39.7 µM) | 8 µg/mL (≈ 19.8 µM) | > 256 µg/mL | > 256 µg/mL | 4 µg/mL (≈ 9.91 µM) | > 256 µg/mL | > 256 µg/mL | > 256 µg/mL | 16 µg/mL (≈ 39.7 µM) | > 256 µg/mL | 8 µg/mL (≈ 19.8 µM) | > 256 µg/mL | 8 µg/mL (≈ 19.8 µM) | > 256 µg/mL
5 | CC1CCC(=N/N=C2\SCC(=O)N2CN2C(=O)c3ccccc3C2=O)CC1 (stereo not given) | 8 µg/mL (≈ 20.8 µM) | 8 µg/mL (≈ 20.8 µM) | > 256 µg/mL | > 256 µg/mL | 32 µg/mL (≈ 83.2 µM) | > 256 µg/mL | > 256 µg/mL | > 256 µg/mL | 8 µg/mL (≈ 20.8 µM) | > 256 µg/mL | 2 µg/mL (≈ 5.2 µM) | > 256 µg/mL | 4 µg/mL (≈ 10.4 µM) | > 256 µg/mL
6 | C=CCC/C(C)=N/N=C1\SCC(=O)N1Cc1ccc([N+](=O)[O-])cc1 | 8 µg/mL (≈ 23.1 µM) | 32 µg/mL (≈ 92.4 µM) | > 256 µg/mL | > 256 µg/mL | 8 µg/mL (≈ 23.1 µM) | > 256 µg/mL | > 256 µg/mL | > 256 µg/mL | 32 µg/mL (≈ 92.4 µM) | > 256 µg/mL | 4 µg/mL (≈ 11.5 µM) | > 256 µg/mL | 8 µg/mL (≈ 23.1 µM) | > 256 µg/mL
7 | CC/C(C)=N/N=C1\SCC(=O)N1CN1C(=O)c2ccccc2C1=O | 64 µg/mL (≈ 186 µM) | 8 µg/mL (≈ 23.2 µM) | > 256 µg/mL | > 256 µg/mL | 2 µg/mL (≈ 5.81 µM) | > 256 µg/mL | > 256 µg/mL | > 256 µg/mL | 8 µg/mL (≈ 23.2 µM) | > 256 µg/mL | 2 µg/mL (≈ 5.81 µM) | > 256 µg/mL | 2 µg/mL (≈ 5.81 µM) | > 256 µg/mL
8 | CCCCC/C(C)=N/N=C1\SCC(=O)N1CN1C(=O)c2ccccc2C1=O | 128 µg/mL (≈ 331 µM) | 2 µg/mL (≈ 5.17 µM) | > 256 µg/mL | > 256 µg/mL | 8 µg/mL (≈ 20.7 µM) | > 256 µg/mL | > 256 µg/mL | > 256 µg/mL | 2 µg/mL (≈ 5.17 µM) | > 256 µg/mL | 4 µg/mL (≈ 10.3 µM) | > 256 µg/mL | 2 µg/mL (≈ 5.17 µM) | > 256 µg/mL
9 | CCCCCC/C(C)=N/N=C1\SCC(=O)N1CN1C(=O)c2ccccc2C1=O | 16 µg/mL (≈ 39.9 µM) | 8 µg/mL (≈ 20 µM) | > 256 µg/mL | > 256 µg/mL | 16 µg/mL (≈ 39.9 µM) | > 256 µg/mL | > 256 µg/mL | > 256 µg/mL | 16 µg/mL (≈ 39.9 µM) | > 256 µg/mL | 2 µg/mL (≈ 4.99 µM) | > 256 µg/mL | 16 µg/mL (≈ 39.9 µM) | > 256 µg/mL

More lines, in order of falling MIC (Candida tropicalis), values ahead:

Row | MIC (Candida tropicalis) | MIC (Pichia kudriavzevii) | MIC (Escherichia coli) | MIC (Staphylococcus aureus) | MIC (Nakaseomyces glabratus) | MIC (Klebsiella oxytoca) | MIC (Enterococcus faecalis) | MIC (Staphylococcus warneri) | MIC (Candida parapsilosis) | MIC (Enterobacter sp.) | MIC (Candida albicans) | MIC (Proteus mirabilis) | MIC ([Candida] sake) | Structure (SMILES) | MIC [1]
10 | 256 µg/mL (≈ 675 µM) | 2 µg/mL (≈ 5.27 µM) | > 256 µg/mL | > 256 µg/mL | 8 µg/mL (≈ 21.1 µM) | > 256 µg/mL | > 256 µg/mL | > 256 µg/mL | 16 µg/mL (≈ 42.2 µM) | > 256 µg/mL | 8 µg/mL (≈ 21.1 µM) | > 256 µg/mL | 16 µg/mL (≈ 42.2 µM) | C/C(=N\N=C1/SCC(=O)N1Cc1cccc2ccccc12)C1CCCCC1 | > 256 µg/mL
11 | 16 µg/mL (≈ 42.2 µM) | 8 µg/mL (≈ 21.1 µM) | > 256 µg/mL | > 256 µg/mL | 8 µg/mL (≈ 21.1 µM) | > 256 µg/mL | > 256 µg/mL | > 256 µg/mL | 16 µg/mL (≈ 42.2 µM) | > 256 µg/mL | 256 µg/mL (≈ 675 µM) | > 256 µg/mL | 32 µg/mL (≈ 84.3 µM) | O=C1c2ccccc2C(=O)N1CN1C(=O)CS/C1=N\N=C\c1cccnc1 | > 256 µg/mL
12 | 8 µg/mL (≈ 21.6 µM) | 16 µg/mL (≈ 43.2 µM) | > 256 µg/mL | > 256 µg/mL | 32 µg/mL (≈ 86.4 µM) | > 256 µg/mL | > 256 µg/mL | > 256 µg/mL | 8 µg/mL (≈ 21.6 µM) | > 256 µg/mL | 2 µg/mL (≈ 5.4 µM) | > 256 µg/mL | 16 µg/mL (≈ 43.2 µM) | CC1CC/C(=N\N=C2/SCC(=O)N2CN2C(=O)c3ccccc3C2=O)C1 (stereo not given) | > 256 µg/mL
13 | 8 µg/mL (≈ 22.8 µM) | 2 µg/mL (≈ 5.69 µM) | > 256 µg/mL | > 256 µg/mL | 2 µg/mL (≈ 5.69 µM) | > 256 µg/mL | > 256 µg/mL | > 256 µg/mL | 2 µg/mL (≈ 5.69 µM) | > 256 µg/mL | 2 µg/mL (≈ 5.69 µM) | > 256 µg/mL | 2 µg/mL (≈ 5.69 µM) | C=CCC/C(C)=N/N=C1\SCC(=O)N1Cc1cccc2ccccc12 | > 256 µg/mL
14 | 4 µg/mL (≈ 10.8 µM) | 2 µg/mL (≈ 5.4 µM) | > 256 µg/mL | > 256 µg/mL | 32 µg/mL (≈ 86.4 µM) | > 256 µg/mL | > 256 µg/mL | > 256 µg/mL | 8 µg/mL (≈ 21.6 µM) | > 256 µg/mL | 16 µg/mL (≈ 43.2 µM) | > 256 µg/mL | 8 µg/mL (≈ 21.6 µM) | CC1CCC/C1=N\N=C1/SCC(=O)N1CN1C(=O)c2ccccc2C1=O (stereo not given) | > 256 µg/mL
15 | 2 µg/mL (≈ 5.52 µM) | 16 µg/mL (≈ 44.1 µM) | > 256 µg/mL | > 256 µg/mL | 8 µg/mL (≈ 22.1 µM) | > 256 µg/mL | > 256 µg/mL | > 256 µg/mL | 16 µg/mL (≈ 44.1 µM) | > 256 µg/mL | 2 µg/mL (≈ 5.52 µM) | > 256 µg/mL | 2 µg/mL (≈ 5.52 µM) | CCCC/C(CC)=N/N=C1\SCC(=O)N1Cc1ccc([N+](=O)[O-])cc1 | > 256 µg/mL
